Active and inactive are the calls of the source. The calls are words filed in the database; no cut-off is given here.
How the values were obtained:
[1] = biological target: T1, Prostaglandin E synthase (Homo sapiens) (UniProt O14684); test: Inhibition of mPGES1-mediated PGE2 production in microsomes of IL-1beta stimulated human A549 cells assessed as residual activity preincubated at 10 uM for 15 mins by RP-HPLC analysis relative to control; assay type: cell-based
T1 sequence (whole entry): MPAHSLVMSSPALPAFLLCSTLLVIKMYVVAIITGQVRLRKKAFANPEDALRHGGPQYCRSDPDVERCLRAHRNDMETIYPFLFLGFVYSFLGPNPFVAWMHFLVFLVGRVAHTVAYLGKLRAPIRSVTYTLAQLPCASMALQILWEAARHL
Procedure, shortened: (§1)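 mPGES-1 source: microsomes of A549 cells treated 48 h with IL-1β 2 ng/mL, at 25−50 μg protein/mL in 0.1 M potassium phosphate pH 7.4 with 2.5 mM glutathione. Compound preincubation 15 min at 4 °C; PGH2 (20 μM final) for 1 min; FeCl2/citric acid stop with 11β-PGE2 internal standard. PGE2 by RP-HPLC.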

[2] = Aqueous stability of the compound in at 2 uM in 10 mM aqueous ammonium bicarbonate at pH 7.9 assessed as formation of trans-6-(4'-hydroxy-3'-methoxyphenyl)-2,4-dioxo-5-hexenal measured as residual amount of compound by reversed phase liquid chromatography-coupled mass spectrometry; assay type: physicochemical; details: buffer, pH 7.9, 2 µM
Procedure, shortened: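 Compounds at 2 μM in 10 mM aqueous ammonium bicarbonate pH 7.9, incubated 30 min at 37 °C. Analysed by UPLC-MS on a C18 column, gradient acetonitrile/water with 0.07% formic acid, at 0.7 mL/min. Residual amount given as % of control; three to four independent experiments.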

LNCaP = test: Cytotoxicity against human LNCAP cells assessed as cell viability after 24 hrs by MTT assay; assay type: cell-based
Procedure, shortened: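 LNCaP seeded at 10⁴ cells/well and exposed 24 h. MTT added, then 4 h at 37 °C, 5% CO2, dark. Medium removed and formazan dissolved in DMSO; absorbance at 570 nm.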

[3] = biological target: T2, Prostaglandin G/H synthase 1 (Ovis aries) (UniProt P05979); test: Inhibition of purified ovine COX-1 assessed as residual activity by measuring formation of 12-HHT from arachidonic acid preincubated at 10 uM for 5 mins before substrate addition measured after 5 mins by HPLC analysis relative to control; values are per cent of control
T2 sequence (whole entry): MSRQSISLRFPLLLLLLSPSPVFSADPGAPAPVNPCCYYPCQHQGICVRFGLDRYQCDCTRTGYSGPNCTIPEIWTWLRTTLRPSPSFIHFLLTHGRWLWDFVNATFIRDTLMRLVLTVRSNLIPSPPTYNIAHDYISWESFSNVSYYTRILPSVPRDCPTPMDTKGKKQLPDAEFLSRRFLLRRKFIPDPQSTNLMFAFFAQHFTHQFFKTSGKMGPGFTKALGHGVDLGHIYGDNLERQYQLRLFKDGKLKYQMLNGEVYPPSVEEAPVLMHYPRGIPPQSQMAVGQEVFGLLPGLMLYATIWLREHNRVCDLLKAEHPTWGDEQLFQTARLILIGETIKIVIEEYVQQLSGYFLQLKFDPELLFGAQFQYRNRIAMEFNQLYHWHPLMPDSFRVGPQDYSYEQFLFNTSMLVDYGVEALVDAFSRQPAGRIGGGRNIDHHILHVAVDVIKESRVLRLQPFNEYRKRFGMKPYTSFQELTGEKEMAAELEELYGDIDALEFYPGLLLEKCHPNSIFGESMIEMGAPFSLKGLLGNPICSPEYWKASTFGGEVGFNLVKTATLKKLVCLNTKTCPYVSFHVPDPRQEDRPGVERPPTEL

[4] = biological target: T3, Polyunsaturated fatty acid 5-lipoxygenase (Homo sapiens) (UniProt P09917); test: Ratio of curcumin IC50 to compound IC50 for 5-LO-mediated 5,12-DiHETE formation in LPS-stimulated human monocytes preincubated for 15 mins before arachidonic acid substrate addition measured after 30 mins by UPLC-MS/MS analysis; assay type: cell-based
T3 sequence (whole entry): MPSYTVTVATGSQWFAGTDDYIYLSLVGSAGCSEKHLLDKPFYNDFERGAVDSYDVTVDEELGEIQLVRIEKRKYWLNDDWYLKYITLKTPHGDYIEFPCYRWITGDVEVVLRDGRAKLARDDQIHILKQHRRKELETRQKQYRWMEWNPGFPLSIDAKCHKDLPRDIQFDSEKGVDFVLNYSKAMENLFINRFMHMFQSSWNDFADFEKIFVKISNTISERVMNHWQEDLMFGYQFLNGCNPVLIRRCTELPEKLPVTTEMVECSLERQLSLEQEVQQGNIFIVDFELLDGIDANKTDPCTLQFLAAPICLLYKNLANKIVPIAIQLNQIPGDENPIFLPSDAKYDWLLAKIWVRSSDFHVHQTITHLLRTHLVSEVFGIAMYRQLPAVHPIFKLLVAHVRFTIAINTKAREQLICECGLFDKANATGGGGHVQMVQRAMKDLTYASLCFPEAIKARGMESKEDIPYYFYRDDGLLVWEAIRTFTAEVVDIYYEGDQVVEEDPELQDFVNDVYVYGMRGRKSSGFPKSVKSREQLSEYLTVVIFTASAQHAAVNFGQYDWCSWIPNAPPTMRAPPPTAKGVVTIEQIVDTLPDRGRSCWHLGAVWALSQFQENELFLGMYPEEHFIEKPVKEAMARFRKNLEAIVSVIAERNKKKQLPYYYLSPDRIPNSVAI

[5] = biological target: T3, Polyunsaturated fatty acid 5-lipoxygenase (Homo sapiens); test: Ratio of curcumin IC50 to compound IC50 for 5-LO-mediated LTB4 formation in LPS-stimulated human monocytes preincubated for 15 mins before arachidonic acid substrate addition measured after 30 mins by UPLC-MS/MS analysis; assay type: cell-based
Prostaglandin E synthase [6] = biological target: T4, Prostaglandin E synthase (Homo sapiens, UniProt O14684); test: Inhibition of mPGES1-mediated PGE2 production in microsomes of IL-1beta stimulated human A549 cells preincubated for 15 mins by RP-HPLC analysis; assay type: cell-based; procedure, shortened: as §1
T4 sequence (O14684 whole entry): T1 sequence (whole entry)

[7] = biological target: T3, Polyunsaturated fatty acid 5-lipoxygenase (Homo sapiens); test: Ratio of curcumin IC50 to compound IC50 for 5-LO-mediated 5-HETE formation in LPS-stimulated human monocytes preincubated for 15 mins before arachidonic acid substrate addition measured after 30 mins by UPLC-MS/MS analysis; assay type: cell-based
[8] = biological target: T5, Prostaglandin G/H synthase 1 (Homo sapiens, UniProt P23219); test: Inhibition of COX1-mediated PGF2alpha formation in LPS-stimulated human monocytes preincubated for 15 mins before arachidonic acid substrate addition measured after 30 mins by UPLC-MS/MS analysis; assay type: cell-based
[9] = biological target: T5, Prostaglandin G/H synthase 1; test: Inhibition of COX1-mediated PGD2 formation in LPS-stimulated human monocytes preincubated for 15 mins before arachidonic acid substrate addition measured after 30 mins by UPLC-MS/MS analysis; assay type: cell-based
Prostaglandin E synthase [10] = biological target: T4, Prostaglandin E synthase; test: (§2) Inhibition of mPGES1-mediated PGE2 formation in LPS-stimulated human monocytes preincubated for 15 mins before arachidonic acid substrate addition measured after 30 mins by UPLC-MS/MS analysis; assay type: cell-based
Procedure, shortened: (§3)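 Fresh human monocytes (adherence-isolated, >85% CD14+; 5 × 10⁶/well) primed with LPS 1 μg/mL for 24 h. Washed, 15 min preincubation, then 2.5 μM A23187 plus 20 μM arachidonic acid for 30 min. Eicosanoids extracted and measured by UPLC-MS/MS, normalized to PGB1 as relative intensities. Two to three independent experiments.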

[11] = biological target: T1, Prostaglandin E synthase (Homo sapiens); test: as §2; assay type: cell-based; procedure, shortened: as §3

T5 sequence (P23219 whole entry): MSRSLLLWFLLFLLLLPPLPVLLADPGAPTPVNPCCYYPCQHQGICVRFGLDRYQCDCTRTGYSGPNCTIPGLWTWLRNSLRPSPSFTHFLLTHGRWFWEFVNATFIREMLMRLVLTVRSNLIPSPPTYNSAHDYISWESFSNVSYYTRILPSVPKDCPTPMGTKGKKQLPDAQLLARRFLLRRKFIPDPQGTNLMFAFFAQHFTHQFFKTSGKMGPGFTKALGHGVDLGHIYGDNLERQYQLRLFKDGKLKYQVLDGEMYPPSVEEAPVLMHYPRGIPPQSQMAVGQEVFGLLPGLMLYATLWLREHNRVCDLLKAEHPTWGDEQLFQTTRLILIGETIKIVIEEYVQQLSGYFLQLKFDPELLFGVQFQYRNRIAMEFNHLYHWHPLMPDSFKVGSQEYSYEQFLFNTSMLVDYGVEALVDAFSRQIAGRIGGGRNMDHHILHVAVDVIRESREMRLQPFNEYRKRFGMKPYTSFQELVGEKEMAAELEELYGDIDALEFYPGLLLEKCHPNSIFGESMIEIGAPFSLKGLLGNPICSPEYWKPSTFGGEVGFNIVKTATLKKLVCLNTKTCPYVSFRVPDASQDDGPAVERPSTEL

Row | Structure (SMILES) | Activity [1] | Stability [2] | IC50 (LNCaP) | residual activity [3] | Ratio IC50 [4] | Ratio IC50 [5] | IC50 (Prostaglandin E synthase [6]; read-out: IC50) | Ratio IC50 [7] | IC50 [8] | IC50 [9] | IC50 (Prostaglandin E synthase [10]) | inhibition [8] | inhibition [9] | inhibition [11] | IC50 (Prostaglandin E synthase [6]; a549)
1 | COc1cc(/C=C/C(=O)CC(=O)c2ccc(O)c(OC)c2)ccc1O | 72.6% | 72% | > 50 µM |  |  |  |  |  |  |  |  |  |  |  | 
2 | COc1cc(/C=C/C(=O)/C=C/c2cc(CC=C(C)C)c(O)c(OC)c2)cc(CC=C(C)C)c1O |  | Unstable | 43.8 µM | 78.7% | 2 | 2 | 1.5 µM | 2 |  |  |  |  |  |  | 
3 | COc1cc(/C=C/c2cc(/C=C/c3cc(CC=C(C)C)c(O)c(OC)c3)[nH]n2)cc(CC=C(C)C)c1O | 68% | Unstable | > 50 µM |  |  |  |  |  | > 10 µM | > 10 µM | > 10 µM |  |  |  | 
4 | COc1cc(/C=C/c2cc(-c3ccc(O)c(OC)c3)[nH]n2)ccc1O | 62.2% | Unstable | > 50 µM |  | 2 | 2 |  | 2 |  |  |  | Active | Active | Active | 
5 | COc1cc(/C=C/C(=O)CC(=O)/C=C/c2cc(CC=C(C)C)c(O)c(OC)c2)cc(CC=C(C)C)c1O | 59.6% | Unstable | > 50 µM | 80.2% |  |  |  |  |  |  |  |  |  |  | 
6 | COc1cc(/C=C/c2cc(/C=C/c3ccc(O)c(OC)c3)[nH]n2)ccc1O [CURCUMIN PYRAZOLE] | 54.8% | Unstable | > 50 µM |  | 2 | 2 |  | 2 |  |  |  | Active | Active | Active | 
7 | COc1cc(/C=C/C(=O)CC(=O)/C=C/c2ccc(O)c(OC)c2)ccc1O [CURCUMIN] |  | 41.6% | 36 µM |  |  |  | 0.6 µM |  |  |  | 1.2 µM | Active | Active |  | 
8 | COc1cc(CCC(=O)CC(=O)CCc2ccc(O)c(OC)c2)ccc1O [TETRAHYDROCURCUMIN] |  | Unstable | > 50 µM |  |  |  |  |  |  |  |  |  |  |  | Not Active
9 | COc1cc(/C=C/C(=O)/C=C/c2ccc(O)c(OC)c2)ccc1O |  | Unstable | 10 µM |  |  |  |  |  |  |  |  |  |  |  | Not Active

— ChEMBL document CHEMBL3286393 (J Med Chem, 2014)
